This passage reports Activity and inhibition results from ChEMBL document CHEMBL4342456, “Preventing Morphine-Seeking Behavior through the Re-Engineering of Vincamine's Biological Activity” (J Med Chem, 2020).

The test system of assay [1] is Mus musculus. As to the kind of experiment: Suppression of drug-induced morphine-seeking behavior in C57BL/6J mouse assessed as reduction in stress-induced reinstatement of morphine-CPP at 60 nmol, icv administered 15 mins prior to testing by forced swim test.
The target in assay [2] is T1, Prolactin-releasing peptide receptor (Homo sapiens) (UniProt P49683).
T1 sequence (whole entry): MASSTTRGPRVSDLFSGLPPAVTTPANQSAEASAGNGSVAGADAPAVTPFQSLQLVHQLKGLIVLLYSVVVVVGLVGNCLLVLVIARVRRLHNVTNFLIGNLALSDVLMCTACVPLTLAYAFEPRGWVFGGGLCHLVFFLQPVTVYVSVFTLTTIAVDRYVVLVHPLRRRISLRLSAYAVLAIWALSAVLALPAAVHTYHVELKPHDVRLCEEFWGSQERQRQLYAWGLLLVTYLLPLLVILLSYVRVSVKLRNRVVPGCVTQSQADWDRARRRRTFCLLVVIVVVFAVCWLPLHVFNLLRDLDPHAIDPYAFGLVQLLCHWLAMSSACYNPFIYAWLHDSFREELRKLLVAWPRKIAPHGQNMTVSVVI
As to the kind of experiment: Antagonist activity at human Gq-coupled PRLHR expressed in CHOK1 cells assessed as inhibition in prolactin releasing peptide (1 to 31)-induced beta-arrestin 2 recruitment at 20 uM incubated for 30 mins followed by prolactin releasing peptide (1 to 31) addition and measured after 90 or 180 mins by pathhunter beta-arrestin assay relative to control. Type of assay: cell-based. Put shortly:
(§1)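 PathHunter beta-arrestin recruitment, antagonist mode, run at DiscoverX. Cells seeded and held at 37 °C, then preincubated with test sample for 30 min at 37 °C or room temperature (1% vehicle). Agonist then added at EC80 for 90 or 180 min. IC50 comes from concentration–response runs in the same format.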

In the next assay the target is Cannabinoid receptor 2 (Homo sapiens, UniProt P34972). As to the kind of experiment: Antagonist activity at human Gi/o-coupled CNR2 expressed in CHOK1 cells assessed as inhibition in CP55940-induced beta-arrestin 2 recruitment at 20 uM incubated for 30 mins followed by CP55940 addition and measured after 90 or 180 mins by pathhunter beta-arrestin assay relative to control. The assay is classed as cell-based. Put shortly: as §1

In assay [3] the test system is Mus musculus. As to the kind of experiment: Suppression of drug-induced cocaine-seeking behavior in C57BL/6J mouse assessed as reduction in morphine-conditioned place preference at 60 nmol, icv administered 20 mins prior to behavioral morphine addition measured twice weekly for 7 weeks. The assay is classed as functional, organism-based. The settings on record: in the assay text read “morphine-seeking” for “cocaine-seeking”. Put shortly: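 Male C57BL/6J mice, 7–11 weeks, 20–33 g. Three-compartment counterbalanced place conditioning. Test agent given i.c.v. in 10% Solutol HS 15/90% saline, 20 min before morphine (10 mg/kg i.p., in 0.9% saline). Mice then confined 40 min in the paired outer chamber. Saline i.p. conditioning in the opposite chamber followed 4 h later. Preference was scored in a 30 min automated test. n = 16–30/group; two-way ANOVA with Tukey post hoc.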

The target in another assay is Prostacyclin receptor (Homo sapiens, UniProt P43119). As to the kind of experiment: Antagonist activity at human Gs-coupled PTGIR assessed as inhibition in beraprost-induced beta-arrestin 2 recruitment at 20 uM incubated for 30 mins followed by beraprost- addition and measured after 90 or 180 mins by pathhunter beta-arrestin assay relative to control. Put shortly:
as §1

Assay [4] addresses T2, Glucose-dependent insulinotropic receptor (Homo sapiens) (UniProt Q8TDV5).
T2 sequence (whole entry): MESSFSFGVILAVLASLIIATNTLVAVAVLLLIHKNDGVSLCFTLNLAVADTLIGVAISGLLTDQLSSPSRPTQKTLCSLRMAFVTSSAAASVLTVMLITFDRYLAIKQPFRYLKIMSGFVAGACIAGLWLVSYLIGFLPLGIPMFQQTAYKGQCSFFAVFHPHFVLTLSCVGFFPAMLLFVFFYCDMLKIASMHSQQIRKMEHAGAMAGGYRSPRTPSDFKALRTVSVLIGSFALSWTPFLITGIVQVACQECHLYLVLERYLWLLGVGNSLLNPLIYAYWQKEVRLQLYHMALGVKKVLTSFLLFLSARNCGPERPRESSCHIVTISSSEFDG
As to the kind of experiment: Antagonist activity at human GPR119 assessed as inhibition in oleoylethanolamide-induced beta-arrestin 2 recruitment at 20 uM incubated for 30 mins followed by oleoylethanolamide addition and measured after 90 or 180 mins by pathhunter beta-arrestin assay relative to control. Put shortly:
as §1

In assay [5] the target is T3, Orexin receptor type 2 (Homo sapiens) (UniProt O43614).
T3 sequence (whole entry): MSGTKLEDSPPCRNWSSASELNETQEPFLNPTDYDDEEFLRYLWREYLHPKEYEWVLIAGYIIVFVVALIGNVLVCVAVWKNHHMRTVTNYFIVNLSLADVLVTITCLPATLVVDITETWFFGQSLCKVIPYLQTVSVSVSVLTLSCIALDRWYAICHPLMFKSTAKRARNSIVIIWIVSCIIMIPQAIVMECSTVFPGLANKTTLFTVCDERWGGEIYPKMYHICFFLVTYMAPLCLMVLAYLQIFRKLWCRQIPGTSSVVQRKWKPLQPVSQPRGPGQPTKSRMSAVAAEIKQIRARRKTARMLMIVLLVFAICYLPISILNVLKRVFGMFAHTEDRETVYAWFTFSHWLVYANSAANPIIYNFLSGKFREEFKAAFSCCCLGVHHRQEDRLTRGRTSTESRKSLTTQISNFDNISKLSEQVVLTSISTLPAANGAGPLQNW
As to the kind of experiment: Antagonist activity at human Gq-coupled HCRTR2 expressed in CHOK1 cells assessed as inhibition in Orexin A-induced beta-arrestin 2 recruitment at 20 uM incubated for 30 mins followed by Orexin A addition and measured after 90 or 180 mins by pathhunter beta-arrestin assay relative to control. Type of assay: cell-based. Put shortly: as §1

In assay [6] the target is C-X-C chemokine receptor type 4 (Homo sapiens) (UniProt P61073). As to the kind of experiment: Antagonist activity at human Gi/o-coupled CXCR4 expressed in mouse C2C12 cells assessed as inhibition in CXCL12-induced beta-arrestin 2 recruitment at 20 uM incubated for 30 mins followed by CXCL12 addition and measured after 90 or 180 mins by pathhunter beta-arrestin assay relative to control. Type of assay: cell-based. Put shortly: as §1

In assay [7] the target is D(2) dopamine receptor (Homo sapiens) (UniProt P14416). As to the kind of experiment: Antagonist activity at human Gi/o-coupled DRD2L expressed in CHOK1 cells assessed as inhibition in dopamine-induced beta-arrestin 2 recruitment at 20 uM incubated for 30 mins followed by dopamine addition and measured after 90 or 180 mins by pathhunter beta-arrestin assay relative to control. Type of assay: cell-based. Put shortly:
as §1

In a further assay the target is Cannabinoid receptor 1 (Homo sapiens, UniProt P21554). As to the kind of experiment: Antagonist activity at human Gi/o-coupled CNR1 expressed in CHOK1 cells assessed as inhibition in CP55940-induced beta-arrestin 2 recruitment at 20 uM incubated for 30 mins followed by CP55940 addition and measured after 90 or 180 mins by pathhunter beta-arrestin assay relative to control. Type of assay: cell-based. Put shortly:
as §1

Assay [8] has as its target T4, Muscarinic acetylcholine receptor M4 (Homo sapiens) (UniProt P08173).
T4 sequence (whole entry): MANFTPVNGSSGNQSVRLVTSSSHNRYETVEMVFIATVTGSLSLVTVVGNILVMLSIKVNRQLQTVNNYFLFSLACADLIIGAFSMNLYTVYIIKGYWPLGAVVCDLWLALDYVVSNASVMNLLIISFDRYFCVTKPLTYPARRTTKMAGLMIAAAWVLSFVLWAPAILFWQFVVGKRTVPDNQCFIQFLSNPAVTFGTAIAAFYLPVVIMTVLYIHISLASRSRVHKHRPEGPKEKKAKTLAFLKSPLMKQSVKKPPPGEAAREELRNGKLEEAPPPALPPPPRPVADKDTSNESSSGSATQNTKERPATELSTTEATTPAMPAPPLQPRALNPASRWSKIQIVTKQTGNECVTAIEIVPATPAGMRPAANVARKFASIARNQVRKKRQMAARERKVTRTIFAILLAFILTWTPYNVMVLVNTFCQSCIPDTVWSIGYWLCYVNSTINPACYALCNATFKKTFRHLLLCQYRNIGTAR
As to the kind of experiment: Antagonist activity at human Gs/Gi/o-coupled CHRM4 expressed in CHOK1 cells assessed as inhibition in acetylcholine-induced beta-arrestin 2 recruitment at 20 uM incubated for 30 mins followed by acetylcholine addition and measured after 90 or 180 mins by pathhunter beta-arrestin assay relative to control. The assay is classed as cell-based. Put shortly:
as §1

Assay [9] deals with C-C chemokine receptor type 8 (Homo sapiens, UniProt P51685). As to the kind of experiment: Antagonist activity at human CCR8 expressed in CHOK1 cells assessed as inhibition in CCL1-induced beta-arrestin 2 recruitment at 20 uM incubated for 30 mins followed by CCL1 addition and measured after 90 or 180 mins by pathhunter beta-arrestin assay relative to control. Type of assay: cell-based. Put shortly:
as §1

The target of assay [10] is Histamine H1 receptor (Homo sapiens) (UniProt P35367). As to conditions: at 20 µM.
In assay [11] the target is T5, Neuropeptide S receptor (Homo sapiens) (UniProt Q6W5P4).
T5 sequence (whole entry): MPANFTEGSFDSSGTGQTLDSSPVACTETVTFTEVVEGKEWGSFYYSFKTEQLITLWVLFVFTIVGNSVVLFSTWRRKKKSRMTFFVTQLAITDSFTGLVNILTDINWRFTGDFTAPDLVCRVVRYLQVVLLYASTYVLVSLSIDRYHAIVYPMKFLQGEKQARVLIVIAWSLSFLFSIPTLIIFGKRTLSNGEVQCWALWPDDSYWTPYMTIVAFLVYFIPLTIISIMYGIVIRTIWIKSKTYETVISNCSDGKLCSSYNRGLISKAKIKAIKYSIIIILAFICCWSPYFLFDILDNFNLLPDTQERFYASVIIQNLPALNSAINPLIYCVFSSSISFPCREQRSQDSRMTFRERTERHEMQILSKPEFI
As to the kind of experiment: Antagonist activity at human Gq-coupled NPSR1b expressed in human U2OS cells assessed as inhibition in neuropeptide S-induced beta-arrestin 2 recruitment at 20 uM incubated for 30 mins followed by neuropeptide S addition and measured after 90 or 180 mins by pathhunter beta-arrestin assay relative to control. Type of assay: cell-based. Put shortly:
as §1

Activity calls are given as the source filed them. The rule behind the calls is not given here.

Sequence of Histamine H1 receptor (Homo sapiens) (P35367 whole entry): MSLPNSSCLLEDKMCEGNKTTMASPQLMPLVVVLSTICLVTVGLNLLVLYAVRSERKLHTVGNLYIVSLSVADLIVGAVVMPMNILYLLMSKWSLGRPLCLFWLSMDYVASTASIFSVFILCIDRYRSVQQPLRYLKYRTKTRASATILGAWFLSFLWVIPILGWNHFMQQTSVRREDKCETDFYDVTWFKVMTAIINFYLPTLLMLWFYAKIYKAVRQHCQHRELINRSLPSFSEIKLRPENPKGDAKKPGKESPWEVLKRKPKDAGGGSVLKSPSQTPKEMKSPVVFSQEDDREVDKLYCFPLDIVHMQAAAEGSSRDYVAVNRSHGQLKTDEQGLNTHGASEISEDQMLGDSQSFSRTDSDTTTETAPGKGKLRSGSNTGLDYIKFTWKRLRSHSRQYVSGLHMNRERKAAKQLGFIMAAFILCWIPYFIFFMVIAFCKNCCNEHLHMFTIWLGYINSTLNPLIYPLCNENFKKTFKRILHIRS
Sequence of Cannabinoid receptor 2 (P34972 whole entry): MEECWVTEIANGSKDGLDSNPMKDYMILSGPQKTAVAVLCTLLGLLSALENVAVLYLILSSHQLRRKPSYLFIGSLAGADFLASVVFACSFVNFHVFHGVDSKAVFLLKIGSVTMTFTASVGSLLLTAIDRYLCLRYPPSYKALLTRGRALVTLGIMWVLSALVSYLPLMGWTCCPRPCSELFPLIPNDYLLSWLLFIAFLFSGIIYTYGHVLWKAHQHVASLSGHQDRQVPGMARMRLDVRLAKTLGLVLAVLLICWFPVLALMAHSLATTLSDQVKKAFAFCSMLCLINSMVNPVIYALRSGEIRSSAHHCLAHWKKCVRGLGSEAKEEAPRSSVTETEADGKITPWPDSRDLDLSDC
Sequence of C-C chemokine receptor type 8 (P51685 whole entry): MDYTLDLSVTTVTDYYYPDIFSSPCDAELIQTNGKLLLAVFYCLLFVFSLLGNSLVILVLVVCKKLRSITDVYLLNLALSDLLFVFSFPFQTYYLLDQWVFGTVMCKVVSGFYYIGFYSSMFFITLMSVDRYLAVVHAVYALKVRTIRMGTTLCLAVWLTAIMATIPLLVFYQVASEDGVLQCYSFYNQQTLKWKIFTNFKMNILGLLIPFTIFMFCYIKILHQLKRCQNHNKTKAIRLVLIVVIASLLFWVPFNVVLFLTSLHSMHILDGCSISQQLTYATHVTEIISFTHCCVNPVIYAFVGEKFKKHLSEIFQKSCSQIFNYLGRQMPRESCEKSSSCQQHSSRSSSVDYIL
Sequence of D(2) dopamine receptor (Homo sapiens) (P14416 whole entry): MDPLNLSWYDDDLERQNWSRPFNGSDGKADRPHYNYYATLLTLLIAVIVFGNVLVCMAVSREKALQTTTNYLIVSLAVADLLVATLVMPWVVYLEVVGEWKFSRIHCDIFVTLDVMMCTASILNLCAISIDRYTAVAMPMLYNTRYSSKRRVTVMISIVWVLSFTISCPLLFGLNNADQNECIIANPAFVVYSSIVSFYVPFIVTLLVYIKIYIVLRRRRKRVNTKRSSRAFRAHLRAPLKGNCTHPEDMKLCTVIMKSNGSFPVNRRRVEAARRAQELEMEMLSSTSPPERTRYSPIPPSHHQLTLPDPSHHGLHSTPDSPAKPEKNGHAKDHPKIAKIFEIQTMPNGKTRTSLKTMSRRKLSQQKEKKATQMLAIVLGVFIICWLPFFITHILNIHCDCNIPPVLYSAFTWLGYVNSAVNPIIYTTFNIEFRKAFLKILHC
Sequence of C-X-C chemokine receptor type 4 (Homo sapiens) (P61073 whole entry): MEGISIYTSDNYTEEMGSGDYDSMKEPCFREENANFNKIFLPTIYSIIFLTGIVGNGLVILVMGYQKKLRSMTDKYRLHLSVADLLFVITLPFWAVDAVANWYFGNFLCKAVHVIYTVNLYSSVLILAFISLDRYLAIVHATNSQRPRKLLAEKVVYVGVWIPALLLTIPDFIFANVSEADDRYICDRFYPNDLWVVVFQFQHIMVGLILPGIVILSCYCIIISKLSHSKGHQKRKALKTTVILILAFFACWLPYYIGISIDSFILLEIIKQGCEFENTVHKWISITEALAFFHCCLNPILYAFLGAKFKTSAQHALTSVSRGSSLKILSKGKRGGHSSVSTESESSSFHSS
Sequence of Prostacyclin receptor (P43119 whole entry): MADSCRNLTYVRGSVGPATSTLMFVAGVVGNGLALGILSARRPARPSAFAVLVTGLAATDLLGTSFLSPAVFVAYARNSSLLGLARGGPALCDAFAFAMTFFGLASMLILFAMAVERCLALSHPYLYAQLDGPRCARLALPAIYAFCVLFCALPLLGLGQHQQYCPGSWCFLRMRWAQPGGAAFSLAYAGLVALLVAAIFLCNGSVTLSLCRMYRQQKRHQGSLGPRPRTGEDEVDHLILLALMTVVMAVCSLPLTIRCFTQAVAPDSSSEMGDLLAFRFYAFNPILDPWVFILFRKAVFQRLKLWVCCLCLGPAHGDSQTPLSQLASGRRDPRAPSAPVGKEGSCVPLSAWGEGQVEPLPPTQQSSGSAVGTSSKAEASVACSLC
Sequence of Cannabinoid receptor 1 (P21554 whole entry): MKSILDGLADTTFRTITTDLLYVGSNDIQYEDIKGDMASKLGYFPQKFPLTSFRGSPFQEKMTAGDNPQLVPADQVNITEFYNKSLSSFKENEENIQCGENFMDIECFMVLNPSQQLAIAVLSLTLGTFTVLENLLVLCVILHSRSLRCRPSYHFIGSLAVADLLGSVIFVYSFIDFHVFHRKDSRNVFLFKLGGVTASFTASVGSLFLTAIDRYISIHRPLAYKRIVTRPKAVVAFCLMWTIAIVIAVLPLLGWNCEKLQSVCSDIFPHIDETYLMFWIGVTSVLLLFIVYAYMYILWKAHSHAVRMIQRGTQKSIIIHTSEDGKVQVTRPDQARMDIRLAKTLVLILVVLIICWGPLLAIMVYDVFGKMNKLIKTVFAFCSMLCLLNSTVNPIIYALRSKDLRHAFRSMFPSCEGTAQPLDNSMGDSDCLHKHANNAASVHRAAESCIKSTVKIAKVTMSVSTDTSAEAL

Consider `CC[C@]12CCCN3CCc4c(n(c5ccccc45)[C@@](O)(C(=O)OC)C1)[C@@H]32`, for which the outcome with Mus musculus [1] and in the assay on Mus musculus [3] was inactive. The inhibition in [2] is 3%; at Cannabinoid receptor 2, 11%; at Prostacyclin receptor it was -3%; in assay [4], 3%; in assay [5] it was 9%; in [6] it was 10%. The inhibition is -10% in assay [7]; 0% on Cannabinoid receptor 1; -8% in [8]; 8% in assay [9]; 5% in [10].
For the compound `CC[C@@]1(CC(=O)NC2CCCC2)CCCN2CCc3c([nH]c4ccccc34)[C@@H]21`, the inhibition was found to be 18% in assay [2]; 17% at Cannabinoid receptor 2; 41% on Prostacyclin receptor; 2% in assay [4]; 8% in assay [5]; 4% in [6]. Also, the inhibition was determined as 98% in assay [7]; 1% on Cannabinoid receptor 1; 43% in assay [8]; 28% in assay [9]; 21% in assay [10].
Regarding `COC(=O)[C@@H]1[C@H]2C[C@H]3c4[nH]c5ccccc5c4CCN3C[C@@H]2CC[C@@H]1O`, the inhibition in [2] is 1%; on Cannabinoid receptor 2, 20%; in assay [11], -3%; on Prostacyclin receptor, 8%; in assay [4] it was 8%; in [5] it was 9%. Further, the inhibition in [6] amounted to 21%; in assay [7], 102%; at Cannabinoid receptor 1, 35%; in [8], 4%; in assay [9], 5%.
As for `CC[C@@]1(CC(=O)OC)CCCN2CC[C@]3(O)C(=Nc4ccccc43)[C@@H]21`, the inhibition is 26% in assay [2]; 2% on Cannabinoid receptor 2; 22% on Prostacyclin receptor; -2% in [4]; -4% in assay [5]; -9% in assay [6]. Also, the inhibition amounted to 0% in assay [7]; 4% at Cannabinoid receptor 1; 24% in assay [8]; 17% in [9]; 8% in [10].
As for `CC[C@@]12C=C(C(=O)OC)n3c(c(c4ccccc43)CCN(/C=C/C(=O)OC)CCC1)[C@@H]2c1ccc(O)cc1`, the inhibition in assay [2] was determined as 70%; at Cannabinoid receptor 2 it was 39%; in [11], 24%; at Prostacyclin receptor, 84%; in [4] it was 35%; in assay [5], 10%. Besides, the inhibition in [6] is 40%; in assay [7], 11%; at Cannabinoid receptor 1 it was 26%; in [8], 67%; in assay [9], 65%; in assay [10], 16%.
`CC[C@]12CCCN3CC[C@]4(C(=O)c5ccccc5N4C(=O)C1)[C@@H]32`: the inhibition in [2] is -7%; at Cannabinoid receptor 2, 13%; in assay [11], -10%; at Prostacyclin receptor, 22%; in assay [4], 5%; in [5] it was 16%. Moreover, the inhibition in [6] was -10%; in assay [7], -5%; on Cannabinoid receptor 1, 0%; in assay [8], 22%; in assay [9], 6%; in [10] it was -3%.
